Active and inactive are the calls of the source. The rule behind the calls is not given here.
Experiments:
SH-SY5Y [1] = test: Neuroprotective activity against H2O2-induced cytotoxicity in human SH-SY5Y cells at 25 to 100 uM preincubated for 1 hr followed by H2O2-stimulation and measured after 4 hrs by MTT assay; assay type: functional, cell-based
Outline: (§1)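 SH-SY5Y cells preincubated with compound (25, 50 or 100 μM) for 1 h, then exposed to 300 μM H2O2 for 4 h. Viability read by MTT assay. Trolox served as positive control.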

SH-SY5Y [2] = test: Neuroprotective activity against H2O2-induced cytotoxicity in human SH-SY5Y cells at 25 uM preincubated for 1 hr followed by H2O2-stimulation and measured after 4 hrs by MTT assay; assay type: functional, cell-based; outline: as §1
SH-SY5Y [3] = test: Inhibition of H2O2-induced apoptosis in human SH-SY5Y cells assessed as decrease in caspase-3 activity at 25 uM; assay type: functional, cell-based
Outline: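 SH-SY5Y cells exposed to H2O2 with or without test compound; caspase-3 activity in the cells quantified with a commercial caspase-3 activity assay kit; data given as means ± SDs.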

SH-SY5Y [4] = test: Inhibition of H2O2-induced apoptosis in human SH-SY5Y cells assessed as necrotic cells at 25 uM preincubated for 1 hr followed by H2O2-stimulation and measured after 4 hrs by Annexin V-FITC/propidium iodide staining-based flow cytometric analysis (reference value: 22.2%); assay type: functional; design: scale not given: the % may be the effect or the level left
SH-SY5Y [5] = test: Inhibition of H2O2-induced apoptosis in human SH-SY5Y cells assessed as early apoptotic cells at 25 uM preincubated for 1 hr followed by H2O2-stimulation and measured after 4 hrs by Annexin V-FITC/propidium iodide staining-based flow cytometric analysis (reference value: 2.25%); assay type: functional; design: scale not given: the % may be the effect or the level left
SH-SY5Y [6] = test: Inhibition of H2O2-induced apoptosis in human SH-SY5Y cells assessed as late apoptotic cells at 25 uM preincubated for 1 hr followed by H2O2-stimulation and measured after 4 hrs by Annexin V-FITC/propidium iodide staining-based flow cytometric analysis (reference value: 24.9%); assay type: functional; design: scale not given: the % may be the effect or the level left
SH-SY5Y [7] = test: Inhibition of H2O2-induced apoptosis in human SH-SY5Y cells assessed as viable cells at 25 uM preincubated for 1 hr followed by H2O2-stimulation and measured after 4 hrs by Annexin V-FITC/propidium iodide staining-based flow cytometric analysis (reference value: 50.7%); assay type: functional; details: read-out: Activity

In the case of `COC1=C[C@@H](C)[C@@H]2C[C@H]3O[C@@H](O[C@@H]4O[C@H](CO)[C@@H](O)[C@H](O)[C@H]4O)C[C@@H]4[C@@]3(C)[C@H]([C@H](O)C(=O)[C@@]4(C)O)[C@@]2(C)C1=O`, the Activity (SH-SY5Y [1]) is reported as “inactive”.

With `COC1=C[C@@H](C)[C@@H]2C[C@H]3OC(=O)C[C@H]4[C@](C)(O)[C@@H]5OCO[C@H]5[C@H]([C@@]2(C)C1=O)[C@@]34C` the Activity (SH-SY5Y [1]) was “Active”.

With `COC1=C[C@@H](C)[C@@H]2C[C@H]3OC(=O)C[C@H]4[C@](C)(O)[C@@H](O)C(=O)[C@H]([C@@]2(C)C1=O)[C@@]34C` the Activity (SH-SY5Y [1]) was “inactive”.

`COC1=C(C)[C@@H]2CC(=O)O[C@@H]3C[C@H]4[C@H](C)C[C@H](O)C(=O)[C@]4(C)[C@@H](C1=O)[C@@]32C` was tested, and the Activity (SH-SY5Y [1]) was “Active”.

With `COC1=C[C@@H](C)[C@@H]2C[C@H]3OC(=O)C[C@H]4[C@@H](C)[C@@H]5OCO[C@H]5[C@H]([C@@]2(C)C1=O)[C@@]34C` the Activity (SH-SY5Y [1]) was “Active”.

`COC1=C[C@@H](C)[C@@H]2C[C@H]3OC(=O)C=C4[C@@H](C)[C@@H]5OCO[C@H]5[C@@H]([C@]43C)[C@@]2(C)C1=O` was tested, and the Activity (SH-SY5Y [1]) was “inactive”.

`COC1=C[C@@H](C)[C@@H]2C[C@H]3O[C@@H](O[C@@H]4O[C@H](CO)[C@@H](O)[C@H](O)[C@H]4O)C[C@H]4C(C)=C(OC)C(=O)[C@H]([C@@]2(C)C1=O)[C@@]34C` [PICRASINOSIDE B] was tested, and the Activity (SH-SY5Y [2]) was “Active”, the Activity (SH-SY5Y [3]) was “Active” and the Activity (SH-SY5Y [4]) was 7.43%. The Activity (SH-SY5Y [5]) was 1.86%, the Activity (SH-SY5Y [6]) was 8.55% and the viability at 25 µM (SH-SY5Y [7]) was 82.2%.

For `COC1=C[C@@H](C)[C@@H]2C[C@H]3OC(=O)C[C@H]4[C@@H](C)[C@H](O)C(=O)[C@H]([C@@]2(C)C1=O)[C@@]34C`, the Activity (SH-SY5Y [1]) was “inactive”.

With `COC1=C[C@@H](C)[C@@H]2C[C@H]3OC(=O)C[C@H]4C(C)=C(OC)C(=O)[C@H]([C@@]2(C)C1=O)[C@@]34C` [QUASSIN] the Activity (SH-SY5Y [2]) was “Active”, the Activity (SH-SY5Y [4]) was 10.7% and the Activity (SH-SY5Y [5]) was 2.45%. It also gave an Activity (SH-SY5Y [6]) of 13.7% and a viability at 25 µM (SH-SY5Y [7]) of 73.1%.

For `COC1=C[C@@H](C)[C@@H]2C[C@H]3OC(=O)C[C@H]4C(CO)=C(OC)C(=O)[C@H]([C@@]2(C)C1=O)[C@@]34C`, the Activity (SH-SY5Y [2]) was “Active”, the Activity (SH-SY5Y [4]) was 7.31% and the Activity (SH-SY5Y [5]) was 2.96%. It also gave an Activity (SH-SY5Y [6]) of 13% and a viability at 25 µM (SH-SY5Y [7]) of 76.8%.

In the case of `COC1=C[C@@H](C)[C@@H]2C[C@H]3O[C@@H](O[C@@H]4O[C@H](CO)[C@@H](O)[C@H](O)[C@H]4O)C[C@@H]4[C@@]3(C)[C@H]([C@H](O)C(=O)[C@@]4(C)OC(C)=O)[C@@]2(C)C1=O`, the Activity (SH-SY5Y [1]) is reported as “inactive”.

For `COC1=C[C@@H](C)[C@@H]2C[C@H]3O[C@@H](O[C@@H]4O[C@H](CO)[C@@H](O)[C@H](O)[C@H]4O)C[C@H]4[C@@H](C)[C@H](OC)[C@@H](O)[C@H]([C@@]2(C)C1=O)[C@@]34C`, the Activity (SH-SY5Y [1]) was “Active”.

With `COC1=C[C@@H](C)[C@@H]2C[C@H]3OC(=O)C[C@@]4(O)[C@@H](C)[C@H](OC)[C@@H](O)[C@H]([C@@]2(C)C1=O)[C@@]34C` the Activity (SH-SY5Y [1]) was “Active”.

With `COC1=C[C@@H](C)[C@@H]2C[C@H]3OC(=O)C=C4C(C)=C(OC)C(=O)[C@@H]([C@]43C)[C@@]2(C)C1=O` the Activity (SH-SY5Y [1]) was “Active”.

For `COC1=C[C@@H](C)[C@@H]2C[C@H]3OC(=O)C[C@H]4[C@@H](C)[C@@H](O)C(=O)[C@H]([C@@]2(C)C1=O)[C@@]34C`, the Activity (SH-SY5Y [1]) was “inactive”.

In the case of `COC1=C[C@@H](C)[C@@H]2C[C@H]3OC(=O)C[C@H]4[C@@H](C)[C@H](OC)[C@@H](OC(=O)c5cc(OC)c6c(c5)OCO6)[C@H]([C@@]2(C)C1=O)[C@@]34C`, the Activity (SH-SY5Y [2]) is reported as “Active”, the Activity (SH-SY5Y [3]) is reported as “Active” and the Activity (SH-SY5Y [4]) is reported as 7.89%. It also gave an Activity (SH-SY5Y [5]) of 2.2%, an Activity (SH-SY5Y [6]) of 10.1% and a viability at 25 µM (SH-SY5Y [7]) of 79.8%.

In the case of `COC1=C[C@@H](C)[C@@H]2C[C@H]3OC(=O)C[C@@]4(O)C(C)=C(OC)C(=O)[C@H]([C@@]2(C)C1=O)[C@@]34C`, the Activity (SH-SY5Y [2]) is reported as “Active”, the Activity (SH-SY5Y [4]) is reported as 11.3% and the Activity (SH-SY5Y [5]) is reported as 3.18%. It also gave an Activity (SH-SY5Y [6]) of 13.4% and a viability at 25 µM (SH-SY5Y [7]) of 72.1%.

With `COC1=C[C@@H](C)[C@@H]2C[C@H]3O[C@@H](O[C@@H]4O[C@H](CO)[C@@H](O)[C@H](O)[C@H]4O)C[C@H]4[C@](C)(O)[C@H](OC)[C@@H](O)[C@H]([C@@]2(C)C1=O)[C@@]34C` the Activity (SH-SY5Y [1]) was “Active”.

In the case of `COC1=C[C@@H](C)[C@@H]2C[C@H]3OC(=O)C[C@H]4[C@](C)(O)[C@H](OC)[C@@H](O)[C@H]([C@@]2(C)C1=O)[C@@]34C`, the Activity (SH-SY5Y [1]) is reported as “Active”.

— ChEMBL document CHEMBL4480463, “Quassinoids from Picrasma quassioides and Their Neuroprotective Effects” (2019)
